Source: ChEMBL document CHEMBL4033718, “A novel serine racemase inhibitor suppresses neuronal over-activation in vivo” (Bioorg Med Chem, 2017)
pIC50: −log10 of the molar value.

target: not listed separately; assay: Inhibition of human serine racemase C2D2 mutant assessed as remaining enzyme activity by measuring D-serine production using L-serine as substrate incubated for > 8 hrs
How it was run: (§1)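 Recombinant human SRR C2D2 mutant, 8 µg, in 100 mM HEPES pH 8.0 with PLP, 1 mM MgCl2, 5 mM DTT, 1 mM ATP and 20 mM L-Ser. Product derivatized with 0.05% DNP in 2 M HCl for 5 min at 30 °C, then EtOH and 10 M NaOH added. Absorbance at 515 nm read after 10 min at room temperature.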

| pIC50 | SMILES |
| --- | --- |
| 3.55 | Cc1ccc(S(=O)(=O)Nc2ccccc2NC(=O)Nc2ccc(Cl)c(Cl)c2)cc1 |
| 3.85 | O=C(/C=C/c1cc(Br)cc(Br)c1)NC(=S)NNC(=O)Cc1ccccc1 |
| 3.11 | O=C(O)CC(=O)O [MALONIC ACID] |
| 3.57 | Cc1ccc(/C=C/S(=O)(=O)NCC(=O)Nc2ccc(OCc3ccccc3)cc2)cc1 |

species on record: Homo sapiens; assay: Inhibition of human serine racemase C2D2 mutant assessed as remaining enzyme activity by measuring D-serine production using L-serine as substrate at 1 mM incubated for > 8 hrs; how it was run: as §1

| SMILES | Activity [%] |
| --- | --- |
| COc1cccc(OC)c1/C=C/C(=O)NC(=S)NNC(=O)c1cccs1 | 31 |
| O=C(/C=C/c1c(F)cc(F)cc1F)NC(=S)NNC(=O)Cc1ccccc1 | 38 |
| O=C(/C=C/c1ccc(F)cc1)NC(=S)NNC(=O)c1cccs1 | 46 |
| O=C(/C=C/c1c(F)cc(F)cc1F)NC(=S)NNC(=O)Cc1cccs1 | 39 |
| Cc1ccc(S(=O)(=O)Nc2ccccc2NC(=O)Nc2ccc(Cl)c(Cl)c2)cc1 | 77 |
| O=C(O)CC(=O)O [MALONIC ACID] | 63 |
| O=C(Cc1ccc(F)cc1)NNC(=S)NC(=O)Cc1ccc(F)cc1 | 49 |
| Cc1ccc(/C=C/S(=O)(=O)NCC(=O)Nc2ccc(OCc3ccccc3)cc2)cc1 | 41 |
| O=C(/C=C/c1cc(Br)cc(Br)c1)NC(=S)NNC(=O)Cc1ccc(F)cc1 | 54 |
| O=C(/C=C/c1cc(Br)cc(Br)c1)NC(=S)NNC(=O)CCc1ccccc1 | 44 |

Further lines, results first:

| Activity [%] | SMILES |
| --- | --- |
| 61 | O=C(Cc1c(F)cccc1F)NNC(=S)NC(=O)Cc1ccccc1 |
| 61 | O=C(Cc1cccs1)NNC(=S)NC(=O)Cc1ccccc1 |
| 62 | O=C(Cc1ccc(F)cc1)NNC(=S)NC(=O)Cc1ccccc1 |
| 28 | CC(C)c1ccc(/C=C/C(=O)NC(=S)NNC(=O)Cc2cccs2)cc1 |
| 53 | Cc1cccc(CC(=O)NNC(=S)NC(=O)Cc2ccccc2)c1 |
| 20 | O=C(/C=C/c1cc(Br)cc(Br)c1)NC(=S)NNC(=O)Cc1ccccc1 |
| 45 | O=C(/C=C/c1ccc(F)cc1)NC(=S)NNC(=O)Cc1ccccc1 |
| 32 | COc1cccc(OC)c1/C=C/C(=O)NC(=S)NNC(=O)Cc1ccccc1 |
| 23 | O=C(/C=C/c1ccc(Cl)cc1)NC(=S)NNC(=O)Cc1cccs1 |
| 27 | COc1cccc(OC)c1/C=C/C(=O)NC(=S)NNC(=O)Cc1cccs1 |
| 24 | Cc1ccc(/C=C/C(=O)NC(=S)NNC(=O)Cc2cccs2)cc1 |
| 22 | O=C(/C=C/c1ccc(F)cc1)NC(=S)NNC(=O)Cc1cccs1 |
| 44 | O=C(/C=C/c1ccc(C(F)(F)F)cc1)NC(=S)NNC(=O)Cc1cccs1 |
| 55 | O=C(Cc1cc(F)cc(F)c1)NNC(=S)NC(=O)Cc1ccccc1 |

test system: Mus musculus; assay: In-vivo inhibition of SRR in Arc-LucTg HL mouse brain assessed as reduction in kainate-induced NMDA-type glutamate receptor activation by measuring decrease in bioluminescence signal at 15 mg/kg, po incubated for 3 hrs followed by kainate treatment measured after 2 hrs relative to control; assay type: functional
How it was run: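 Arc-Luc Tg hairless mice, baseline-imaged, then dosed 15 mg/kg p.o. in PEG-400 (vehicle controls) under 1.5% isoflurane. Basal imaging 3 h later, then kainate 20 mg/kg i.p. in saline. Luciferin EF 150 mg/kg i.p. Images at 2, 4 and 6 h: 60 s, 4×4 binning, ear-to-eye ROI, strongest of about 5 reads. Fold change vs 0 h; two-tailed t test.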

| SMILES | fold change (FC) |
| --- | --- |
| O=C(/C=C/c1cc(Br)cc(Br)c1)NC(=S)NNC(=O)Cc1ccccc1 | 1.4 |

target: T1, Serine racemase (Mus musculus) (UniProt Q9QZX7); assay: Inhibition of mouse serine racemase assessed as remaining enzyme activity by measuring D-serine production using L-serine as substrate at 1 mM incubated for > 8 hrs
T1 sequence (whole entry): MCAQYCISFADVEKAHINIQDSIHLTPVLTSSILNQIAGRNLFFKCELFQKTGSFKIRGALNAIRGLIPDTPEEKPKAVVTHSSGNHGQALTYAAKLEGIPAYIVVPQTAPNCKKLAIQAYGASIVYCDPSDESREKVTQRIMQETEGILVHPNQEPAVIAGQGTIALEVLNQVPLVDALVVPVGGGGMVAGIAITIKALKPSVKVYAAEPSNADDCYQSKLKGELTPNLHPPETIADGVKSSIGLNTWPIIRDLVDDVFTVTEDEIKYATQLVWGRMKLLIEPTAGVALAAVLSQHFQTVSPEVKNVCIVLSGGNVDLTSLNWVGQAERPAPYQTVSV
How it was run: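 Recombinant mouse Srr, 1.25 µg, in 100 mM HEPES pH 8.0 with PLP, 1 mM MgCl2, 5 mM DTT, 1 mM ATP, 20 mM L-Ser and 1 mM inhibitor. Product derivatized with 0.05% DNP in 2 M HCl for 5 min at 30 °C, then EtOH and 10 M NaOH added. A515 read after 10 min at room temperature.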

| Activity [%] | SMILES |
| --- | --- |
| 32 | Cc1ccc(/C=C/S(=O)(=O)NCC(=O)OCc2ccc(Cl)c(Cl)c2)cc1 |
| 35 | O=C(COc1ccc(Cl)cc1)NCC(=O)Nc1ccc(F)c(F)c1F |
| 36 | Cc1ccc(CNC(=O)NCCNS(=O)(=O)c2cccc(Cl)c2)cc1 |
